Screening data: PubChem, several laboratories
Rows were chosen to be rich in hits. Some 4.9% of all compounds tested hit in one or more screens of this group.
STAT3 act: IL-6 driven STAT3 reporter potentiators, primary screen, U3A cells, luciferase, luminescence, MLSCN library. IL-6 STAT3-luciferase reporter; 100% = signal with IL-6 EC80 alone. activation (% of control), % at 5.6 µM. hit rate 0.91% among 190,000;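 active means activation above the screen-wide mean of compound activation plus 3 SD, cut at about 130% in these data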;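 further: 0% = background luminescence of wells with medium and substrate only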
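Material: STAT1-lacking human U3A cells, STAT3 luciferase reporter | Benchmarks: IL-6-only wells as 100% reference | Probe or stimulus: IL-6 (33 ng/mL) | Timing: Compound 1 h, then IL-6 6 h at 37 °C | Detection: Luminescence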
NF-kB neuron act: activators of NF-kB expression in neurons, primary screen, cell-based, HTS; human neuronal cells, NF-kB reporter expression; active compounds read high; fold change at 12.5 µM; hit rate 1.6% among 190,000; in the data active means fold change above about 3.3
APP 5'UTR act: activators of APP 5'UTR luciferase reporter, primary screen, SH-SY5Y cells; AID 1276, 2008; SH-SY5Y APP 5'UTR luciferase reporter, luminescence; zero percent = DMSO vehicle wells; activation, % at 2 µM; hit rate 1% among 190,000;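 active means activation above a set limit, based on mean plus 3 SD of controls, cut at about 140% in these data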
STAT1 act: STAT1 signaling activators, primary screen, cell-based, HTS, luciferase reporter. NIH 3T3 STAT1-luciferase reporter, IFN-gamma, luminescence; 100% = IFN-gamma alone, no compound. hit rate 2.6% among 200,000. activation (% of control), % at 5.5 µM;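 active means activation above the screen-wide mean activation plus 3 SD, cut at about 130% in these data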;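 further: raw ratio to IFN-gamma control signal so 100% means no change and 0% no light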
STAT3 inh-1: IL-6 driven STAT3 reporter inhibitors, primary screen, U3A cells, luciferase, luminescence, MLSCN library | IL-6 STAT3-luciferase reporter; host cell line lacks STAT1 | inhibition, % at 5.5 µM | hit rate 0.89% among 190,000 | AID 862, 2007;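 active means inhibition above the mean inhibition across all screened compounds plus 3 SD, cut at about 44% in these data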;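 further: 0% = DMSO only wells and 100% = 100 µM nifuroxazide control wells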
STAT1 inh: STAT1 signaling inhibitors, primary screen, cell-based, HTS, luciferase reporter | inhibition, % at 5.5 µM | hit rate 0.35% among 200,000 | AID 920, 2007 | NIH 3T3 STAT1-luciferase reporter, IFN-gamma, luminescence;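 active means inhibition above a set limit, the mean inhibition across all tested compounds plus 3 SD, cut at about 34% in these data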;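 further: 0% = IFN-gamma with DMSO and 100% = IFN-gamma with 300 µM nifuroxazide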
STAT3 inh-2: STAT3 reporter inhibitors, retest of hits, confirmation, U3A cells, luciferase, luminescence | shares compounds with STAT3 inh-1 | IL-6 STAT3 luciferase reporter; cell line lacks STAT1 | inhibition, % at 5.7 µM | hit rate 45% among 1,200 | AID 1265, 2008;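 active means inhibition above the hit cutoff computed for the primary STAT3 screen, cut at about 44% in these data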;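 further: 0% = IL-6 plus DMSO and 100% = IL-6 plus nifuroxazide control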
NFkB inh STAT3ct: NF-kB reporter inhibitors in human cells, confirmation, counter-screen for STAT3 inhibitor project, cell-based, HEK293T, luciferase, TNF-alpha stimulus. shares compounds with STAT3 inh-1. TNF-alpha induced. inhibition, % at 5.7 µM. hit rate 36% among 1,200;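 active means inhibition above the mean of solvent-only control wells plus 3 SD, cutoff set per campaign, cut at about 13% in these data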;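 further: 0% = TNF-alpha with DMSO and 100% = TNF-alpha with MG high control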
STAT1 inh STAT3c: STAT1 reporter inhibitors, IFN-gamma induced, confirmation, counter-screen for STAT3 inhibitor project, cell-based, NIH 3T3, luciferase luminescence. shares compounds with STAT3 inh-1. inhibition, % at 5.7 µM. NIH 3T3 STAT1-luciferase reporter. hit rate 27% among 1,200;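 active means inhibition above the mean plus 3 SD of solvent-only control wells, limit set per screening run, cut at about 16% in these data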;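 further: 0% = DMSO with IFN-gamma and 100% = nifuroxazide control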
* hit, by the source's call; / = not tested or not shown.

SMILES	STAT3 act	NF-kB neuron act	APP 5'UTR act	STAT1 act	STAT3 inh-1	STAT1 inh	STAT3 inh-2	NFkB inh STAT3ct	STAT1 inh STAT3c
Cc1nc2ccccc2n1CC(O)COCC1CC=CCC1 (stereo unspecified)	63.0	0.73	-12.8	84.5	44.3*	14.1	40.3	-0.5	10.6
C/C(=N\N1C(=O)c2ccccc2NC1c1ccco1)c1ccccc1O (stereo unspecified)	65.4	6.6*	55.8	116.7	45.5*	-17.9	16.8	-23.4	-99.1
CC(C)(C)c1ccc(C(=O)N2CCCCCC2=O)cc1	63.8	0.46	-56.9	82.5	44.9*	19.0	63.8*	34.6*	30.1*
Cc1csc(NC(=O)c2cc3c(s2)CCC3)n1	45.6	9.77*	104.9	117.7	69.9*	-19.5	38.3	-26.9	-106.7
CCOC(=O)c1ccccc1N/C=C/C(=O)c1ccccc1	104.4	/	12.8	116.2	4.6	-17.5	/	/	/
CC(CC(=O)Nc1nc2ccccc2[nH]1)n1ccnc1 (stereo unspecified)	101.9	1.19	12.2	104.4	-0.8	-7.5	/	/	/
COC(=O)c1ccc(NC(=S)NCCCn2ccnc2)cc1	108.1	1.03	-14.4	99.1	-4.1	-0.4	/	/	/
O=S(=O)(c1ccc2c(c1)OCCO2)N1CCC(c2nc3ccccc3s2)CC1	54.5	1.04	-13.0	92.5	53.4*	8.1	44.2*	10.3	-6.5
N#Cc1ccccc1COc1ccc(/C=C/C(=O)O)cc1	63.6	0.56	-59.5	83.3	47.5*	17.6	37.0	16.0*	11.0
CCCCOc1ncnc2c1[nH]c1ccc(OC)cc12	65.7	4.37*	69.3	137.3*	45.9*	-41.4	16.6	-37.0	-93.9
CCOc1ccc(C(=O)O)cn1	105.2	0.93	-4.0	100.2	-5.1	-1.3	/	/	/
CCOC(=O)C1=C(C)C(c2ccccc2OC)NC(=S)N1 (stereo unspecified)	92.5	1.01	-5.1	116.5	16.3	-18.4	/	/	/
COc1ccc(-n2c(=O)c3c(C)c(C)sc3n(Cc3ccc(F)cc3)c2=O)c(OC)c1	105.5	1.06	8.1	98.0	6.1	1.4	/	/	/
Cc1ccc(C(=O)/C=C/Nc2ccccc2C(N)=O)cc1	36.0	6.74*	174.2*	110.2	76.1*	-11.1	38.5	8.5	-63.2
O=C1c2cccc3cccc(c23)C(=O)N1CC1CCN(S(=O)(=O)c2ccc(F)cc2)CC1	102.9	0.97	7.8	97.0	-6.1	3.3	/	/	/
COc1ccc(-c2csc(N(CCc3ccccc3)C(=O)COc3ccccc3)n2)cc1	98.3	1.07	-2.6	102.1	6.5	-2.2	/	/	/
CSc1ccc(NC(=O)N2CCN(c3nc4ccccc4s3)CC2)cc1	64.1	0.87	13.2	91.3	46.2*	9.6	45.7*	5.0	10.5
COC(=O)Nc1nc2ccc(Br)cc2s1	91.2	1.45	48.1	112.7	15.3	-13.9	/	/	/
COc1ccccc1Cn1c(-c2ccco2)nc2nc3ccccc3nc21	92.2	/	13.7	115.7	12.5	-17.1	/	/	/
NNC(=O)CCc1nc2ccccc2[nH]1	97.0	1.24	17.6	97.6	7.2	0.7	/	/	/
O=C(Nc1ccn(Cc2ccccc2F)n1)c1ccc(COc2ccc(Br)cc2)cc1	65.9	1.11	5.5	102.4	47.0*	-2.7	52.2*	8.4	-19.7
N#CCCN(C(=O)COc1ccc(F)cc1Br)c1ccccc1F	102.1	1.15	1.7	99.2	2.4	0.7	/	/	/
